Experimental data as given in ChEMBL document CHEMBL4477266, “Discovery of N-(benzyloxy)-1,3-diphenyl-1H-pyrazole-4-carboxamide derivatives as potential antiproliferative agents by inhibiting MEK” (Bioorg Med Chem, 2016).

Key:
HeLa = assay: Antiproliferative activity against human HeLa cells after 48 hrs in presence of 10% FBS by MTT method; type: functional
Outline: (§1)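 Cells were grown to log phase in DMEM with 10% fetal bovine serum at 37 °C under humidified 5% CO₂. They were seeded at 10⁵ cells/well and left 24 h to reattach. Compounds were added at increasing concentrations with 10% FBS for 48 h. Values are the mean of three independent experiments, each run in triplicate.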

MCF7 = assay: Antiproliferative activity against human MCF7 cells after 48 hrs in presence of 10% FBS by MTT method; type: functional; conditions: MCF7, 48 h; outline: as §1
A549 = assay: Antiproliferative activity against human A549 cells after 48 hrs in presence of 10% FBS by MTT method; type: functional; conditions: A549, 48 h; outline: as §1
[1] = Antiproliferative activity against human 293T cells after 48 hrs in presence of 10% FBS by MTT method; type: cell-based; conditions: 293T (HEK-293T) cells; outline: as §1
Aurora kinase A = biological target: T1, Aurora kinase A (Homo sapiens, UniProt O14965); assay: Inhibition of Aurora A (unknown origin)
T1 sequence (O14965 whole entry): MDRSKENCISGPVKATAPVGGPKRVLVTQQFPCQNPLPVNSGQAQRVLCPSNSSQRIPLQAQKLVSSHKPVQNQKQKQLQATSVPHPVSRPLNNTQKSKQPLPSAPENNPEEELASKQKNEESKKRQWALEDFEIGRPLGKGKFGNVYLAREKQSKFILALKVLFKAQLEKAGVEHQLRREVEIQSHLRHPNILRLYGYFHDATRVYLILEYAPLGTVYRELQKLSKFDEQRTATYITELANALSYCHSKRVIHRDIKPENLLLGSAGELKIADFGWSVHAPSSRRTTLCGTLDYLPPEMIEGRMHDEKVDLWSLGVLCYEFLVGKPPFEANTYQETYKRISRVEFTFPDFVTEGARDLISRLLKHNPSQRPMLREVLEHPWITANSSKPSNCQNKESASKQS

[2] = biological target: T2, Dual specificity mitogen-activated protein kinase kinase 1 (Homo sapiens, UniProt Q02750); assay: Inhibition of recombinant full length human N-terminal GST-tagged C-terminal His6-tagged MEK1 expressed in Escherichia coli using myelin basic protein as substrate in presence of activated BRAF and ERK2 by ELISA
Target sequence in this assay (Q02750 whole entry): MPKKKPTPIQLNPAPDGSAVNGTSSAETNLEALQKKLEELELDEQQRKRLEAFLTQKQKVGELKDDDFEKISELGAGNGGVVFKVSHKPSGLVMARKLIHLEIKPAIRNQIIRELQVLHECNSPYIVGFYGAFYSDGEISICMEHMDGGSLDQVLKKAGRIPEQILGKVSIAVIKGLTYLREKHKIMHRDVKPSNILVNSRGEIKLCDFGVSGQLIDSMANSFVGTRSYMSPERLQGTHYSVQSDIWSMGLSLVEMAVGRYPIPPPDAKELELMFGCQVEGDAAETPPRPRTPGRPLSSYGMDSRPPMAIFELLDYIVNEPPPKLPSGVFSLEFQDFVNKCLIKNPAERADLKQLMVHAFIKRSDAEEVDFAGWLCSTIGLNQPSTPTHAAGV

[3] = biological target: T2, Dual specificity mitogen-activated protein kinase kinase 1; assay: Inhibition of MEK1 in […] human A549 cells assessed as reduction in ERK1/2 phosphorylation by ELISA; type: cell-based
Target sequence in this assay (Q02750 whole entry, looked up, change not shown): as the sequence (Q02750 whole entry) above

[4] = biological target: Epidermal growth factor receptor (Homo sapiens, UniProt P00533); assay: Inhibition of EGFR (unknown origin)
Focal adhesion kinase 1 = Focal adhesion kinase 1 (Homo sapiens, UniProt Q05397); assay: Inhibition of FAK in human MCF7 cells; type: cell-based
[5] = biological target: Receptor tyrosine-protein kinase erbB-2 (Homo sapiens, UniProt P04626); assay: Inhibition of HER2 (unknown origin)
[6] = biological target: Vascular endothelial growth factor receptor 2 (Homo sapiens, UniProt P35968); assay: Inhibition of VEGFR2 (unknown origin)
Vascular endothelial growth factor receptor 2, sequence (P35968 whole entry): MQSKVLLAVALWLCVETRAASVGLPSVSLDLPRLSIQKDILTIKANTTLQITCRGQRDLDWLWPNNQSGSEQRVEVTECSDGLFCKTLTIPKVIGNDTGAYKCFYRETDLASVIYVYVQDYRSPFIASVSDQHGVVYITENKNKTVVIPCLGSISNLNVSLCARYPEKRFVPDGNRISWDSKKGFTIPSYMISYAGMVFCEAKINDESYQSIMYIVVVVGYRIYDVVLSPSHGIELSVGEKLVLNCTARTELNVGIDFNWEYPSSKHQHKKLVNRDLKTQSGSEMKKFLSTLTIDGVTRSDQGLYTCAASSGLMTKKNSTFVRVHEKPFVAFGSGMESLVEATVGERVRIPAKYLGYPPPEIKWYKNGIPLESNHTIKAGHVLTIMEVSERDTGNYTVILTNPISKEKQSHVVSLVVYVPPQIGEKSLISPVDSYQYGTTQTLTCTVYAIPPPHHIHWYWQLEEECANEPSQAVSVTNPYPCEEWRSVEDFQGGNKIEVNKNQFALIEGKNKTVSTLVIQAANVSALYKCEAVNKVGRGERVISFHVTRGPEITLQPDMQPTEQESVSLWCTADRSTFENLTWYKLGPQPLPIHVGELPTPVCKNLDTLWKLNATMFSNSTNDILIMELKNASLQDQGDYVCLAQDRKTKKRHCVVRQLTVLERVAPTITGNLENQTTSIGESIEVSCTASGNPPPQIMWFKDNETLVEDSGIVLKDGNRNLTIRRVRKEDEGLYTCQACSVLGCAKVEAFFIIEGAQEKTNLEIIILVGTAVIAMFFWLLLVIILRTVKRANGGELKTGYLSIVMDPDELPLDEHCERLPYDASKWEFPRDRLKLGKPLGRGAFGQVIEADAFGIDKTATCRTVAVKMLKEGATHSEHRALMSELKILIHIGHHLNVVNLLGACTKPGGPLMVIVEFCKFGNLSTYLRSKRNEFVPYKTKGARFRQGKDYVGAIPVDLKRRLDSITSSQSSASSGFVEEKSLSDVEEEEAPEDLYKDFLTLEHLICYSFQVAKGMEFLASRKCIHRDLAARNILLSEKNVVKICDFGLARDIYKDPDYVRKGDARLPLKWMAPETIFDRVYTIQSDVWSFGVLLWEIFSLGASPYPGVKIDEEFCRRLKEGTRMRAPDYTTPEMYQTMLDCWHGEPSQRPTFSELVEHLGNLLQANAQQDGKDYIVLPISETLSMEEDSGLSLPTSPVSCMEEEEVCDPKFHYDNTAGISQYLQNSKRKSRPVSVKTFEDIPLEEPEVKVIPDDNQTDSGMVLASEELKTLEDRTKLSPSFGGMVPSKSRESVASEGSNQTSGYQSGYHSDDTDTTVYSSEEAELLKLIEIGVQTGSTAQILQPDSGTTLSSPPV

Epidermal growth factor receptor, sequence (P00533 whole entry): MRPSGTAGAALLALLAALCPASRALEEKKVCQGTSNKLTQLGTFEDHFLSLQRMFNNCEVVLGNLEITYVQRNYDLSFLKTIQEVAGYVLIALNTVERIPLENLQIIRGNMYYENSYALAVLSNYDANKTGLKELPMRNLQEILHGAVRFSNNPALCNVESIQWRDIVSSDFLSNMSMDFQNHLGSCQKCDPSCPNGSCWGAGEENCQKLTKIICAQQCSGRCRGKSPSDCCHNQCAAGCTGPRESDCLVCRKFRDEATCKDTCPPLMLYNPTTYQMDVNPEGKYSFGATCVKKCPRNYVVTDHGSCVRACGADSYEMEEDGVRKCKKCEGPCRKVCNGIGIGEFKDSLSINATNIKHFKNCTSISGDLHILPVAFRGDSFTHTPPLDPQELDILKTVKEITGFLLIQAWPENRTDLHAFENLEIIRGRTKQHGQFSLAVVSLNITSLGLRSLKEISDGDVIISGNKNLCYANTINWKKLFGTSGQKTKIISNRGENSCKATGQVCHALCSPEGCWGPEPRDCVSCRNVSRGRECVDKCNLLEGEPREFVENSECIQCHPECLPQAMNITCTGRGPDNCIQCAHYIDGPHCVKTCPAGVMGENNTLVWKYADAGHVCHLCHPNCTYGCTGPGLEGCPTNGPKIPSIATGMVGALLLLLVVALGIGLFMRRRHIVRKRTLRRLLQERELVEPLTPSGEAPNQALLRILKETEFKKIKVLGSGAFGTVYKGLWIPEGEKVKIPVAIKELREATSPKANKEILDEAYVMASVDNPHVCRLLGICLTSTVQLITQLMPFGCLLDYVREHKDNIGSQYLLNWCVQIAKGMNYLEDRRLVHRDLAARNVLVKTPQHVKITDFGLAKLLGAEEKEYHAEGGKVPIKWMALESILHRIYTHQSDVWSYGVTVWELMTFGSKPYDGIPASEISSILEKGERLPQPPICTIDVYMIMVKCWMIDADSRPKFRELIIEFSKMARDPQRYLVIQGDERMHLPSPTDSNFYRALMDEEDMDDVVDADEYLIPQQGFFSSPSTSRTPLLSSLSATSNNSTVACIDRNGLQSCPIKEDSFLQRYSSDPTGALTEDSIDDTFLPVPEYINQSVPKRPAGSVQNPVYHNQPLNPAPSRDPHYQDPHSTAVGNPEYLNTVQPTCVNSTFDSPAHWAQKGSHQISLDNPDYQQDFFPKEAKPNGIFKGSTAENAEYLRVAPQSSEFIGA
Focal adhesion kinase 1, sequence (Q05397 whole entry): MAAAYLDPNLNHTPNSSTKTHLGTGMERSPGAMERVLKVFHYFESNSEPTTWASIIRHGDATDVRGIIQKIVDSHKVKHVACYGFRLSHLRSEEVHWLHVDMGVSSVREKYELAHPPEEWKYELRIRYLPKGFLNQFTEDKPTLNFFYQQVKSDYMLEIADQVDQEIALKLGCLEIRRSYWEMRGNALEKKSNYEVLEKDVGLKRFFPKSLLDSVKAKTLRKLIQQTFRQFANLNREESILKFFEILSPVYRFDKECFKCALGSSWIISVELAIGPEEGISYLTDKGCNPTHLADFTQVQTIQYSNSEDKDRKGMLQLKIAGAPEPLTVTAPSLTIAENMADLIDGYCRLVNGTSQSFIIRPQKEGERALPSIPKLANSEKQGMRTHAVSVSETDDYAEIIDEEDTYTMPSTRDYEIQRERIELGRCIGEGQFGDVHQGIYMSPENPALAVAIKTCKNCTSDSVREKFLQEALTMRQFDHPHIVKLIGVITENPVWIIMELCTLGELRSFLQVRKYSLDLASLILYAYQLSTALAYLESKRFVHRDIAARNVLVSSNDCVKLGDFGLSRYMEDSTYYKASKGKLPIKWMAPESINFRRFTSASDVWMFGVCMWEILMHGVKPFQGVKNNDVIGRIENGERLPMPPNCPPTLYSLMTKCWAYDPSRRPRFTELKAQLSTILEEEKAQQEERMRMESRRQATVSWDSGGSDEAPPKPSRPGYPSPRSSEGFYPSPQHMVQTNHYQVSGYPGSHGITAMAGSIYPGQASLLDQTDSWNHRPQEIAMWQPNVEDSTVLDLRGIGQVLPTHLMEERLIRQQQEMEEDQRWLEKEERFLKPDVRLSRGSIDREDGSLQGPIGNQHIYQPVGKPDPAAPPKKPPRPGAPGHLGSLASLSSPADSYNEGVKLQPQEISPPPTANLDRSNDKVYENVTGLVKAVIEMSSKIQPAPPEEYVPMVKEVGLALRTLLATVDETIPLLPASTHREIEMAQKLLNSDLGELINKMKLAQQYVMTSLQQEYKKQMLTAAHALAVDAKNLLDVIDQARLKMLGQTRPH

| Compound | GI50 (HeLa) | GI50 (MCF7) | GI50 (A549) | CC50 at 48 h [1] | IC50 (Aurora kinase A) | IC50 [2] | IC50 [3] | IC50 [4] | IC50 (Focal adhesion kinase 1) | IC50 [5] | IC50 [6] |
| --- | --- | --- | --- | --- | --- | --- | --- | --- | --- | --- | --- |
| O=C(NOCc1ccccc1F)c1cn(-c2ccc(Cl)cc2)nc1-c1ccccc1 | 4.17 µM | 15.1 µM | 12.1 µM | 126 µM |  |  |  |  |  |  |  |
| Cc1ccc(-n2cc(C(=O)NOCc3ccc(Cl)cc3Cl)c(-c3ccccc3)n2)cc1 | 2.04 µM | 2.31 µM | 1.08 µM | 39.6 µM |  |  |  |  |  |  |  |
| Cc1ccc(-n2cc(C(=O)NOCc3ccccc3)c(-c3ccccc3)n2)cc1 | 6.69 µM | 1.87 µM | 1.14 µM | 40.8 µM |  |  |  |  |  |  |  |
| O=C(NOCc1ccccc1F)c1cn(-c2ccccc2)nc1-c1ccccc1 | 11.8 µM | 16.1 µM | 5.94 µM | 75.7 µM |  |  |  |  |  |  |  |
| O=C(NOCc1ccccc1)c1cn(-c2ccccc2)nc1-c1ccccc1 | 8.83 µM | 13.4 µM | 5 µM | 122 µM |  |  |  |  |  |  |  |
| COc1ccc(-n2cc(C(=O)NOCc3ccccc3)c(-c3ccccc3)n2)cc1 | 2.64 µM | 2.77 µM | 1.94 µM | 201 µM |  |  |  |  |  |  |  |
| O=C(NOCc1ccc(Cl)cc1Cl)c1cn(-c2ccc(Cl)cc2)nc1-c1ccccc1 | 5.16 µM | 16.2 µM | 13.1 µM | 46.3 µM |  |  |  |  |  |  |  |
| COc1ccc(-n2cc(C(=O)NOCc3ccccc3F)c(-c3ccccc3)n2)cc1 | 2.9 µM | 6 µM | 2.16 µM | 24.6 µM |  |  |  |  |  |  |  |
| O=C(NOCc1ccc(Cl)cc1Cl)c1cn(-c2ccccc2)nc1-c1ccccc1 | 5.1 µM | 9.66 µM | 7.35 µM | 40.2 µM |  |  |  |  |  |  |  |
| O=C(NOCc1ccccc1Cl)c1cn(-c2ccc(F)cc2)nc1-c1ccccc1 | 36.4 µM | 11.4 µM | 8.33 µM | 44.7 µM |  |  |  |  |  |  |  |
| O=C(NOCc1ccccc1Cl)c1cn(-c2ccccc2)nc1-c1ccccc1 | 17.8 µM | 7.41 µM | 10.3 µM | 82 µM |  |  |  |  |  |  |  |
| Cc1ccc(-n2cc(C(=O)NOCc3ccccc3F)c(-c3ccccc3)n2)cc1 | 1.18 µM | 2.11 µM | 0.26 µM | 20.6 µM | 8.3 µM | 0.091 µM | 0.61 µM | > 25 µM | 15.6 µM | > 25 µM | > 25 µM |
| O=C(NOCc1ccc(Cl)cc1Cl)c1cn(-c2ccc(F)cc2)nc1-c1ccccc1 | 7.35 µM | 25.3 µM | 14 µM | 45 µM |  |  |  |  |  |  |  |
| O=C(NOCc1ccccc1)c1cn(-c2ccc(F)cc2)nc1-c1ccccc1 | 6.11 µM | 15.3 µM | 10.4 µM | 217 µM |  |  |  |  |  |  |  |
| COc1ccc(-n2cc(C(=O)NOCc3ccc(Cl)cc3Cl)c(-c3ccccc3)n2)cc1 | 5.75 µM | 2.57 µM | 3.83 µM | 545 µM |  |  |  |  |  |  |  |
| COc1ccc(-n2cc(C(=O)NOCc3ccccc3Cl)c(-c3ccccc3)n2)cc1 | 3.48 µM | 3.73 µM | 2.45 µM | 586 µM |  |  |  |  |  |  |  |
| O=C(NOCc1ccccc1F)c1cn(-c2ccc(F)cc2)nc1-c1ccccc1 | 10.3 µM | 12 µM | 17.5 µM | 147 µM |  |  |  |  |  |  |  |
| Cc1ccc(-n2cc(C(=O)NOCc3ccccc3Cl)c(-c3ccccc3)n2)cc1 | 4.68 µM | 2.64 µM | 0.38 µM | 38.7 µM |  |  |  |  |  |  |  |
| O=C(NOCc1ccccc1Cl)c1cn(-c2ccc(Cl)cc2)nc1-c1ccccc1 | 8.85 µM | 16.1 µM | 15.5 µM | 129 µM |  |  |  |  |  |  |  |
| O=C(NOCc1ccccc1)c1cn(-c2ccc(Cl)cc2)nc1-c1ccccc1 | 8.35 µM | 10.8 µM | 13 µM | 51.9 µM |  |  |  |  |  |  |  |
| COc1cc2ncnc(Nc3ccc(F)c(Cl)c3)c2cc1OCCCN1CCOCC1 [GEFITINIB] |  |  | 2.86 µM |  |  |  |  |  |  |  |  |
